Data set [1] has as its target T1, Amine oxidase [flavin-containing] B (Bos taurus, UniProt P56560).
T1 sequence (P56560 whole entry): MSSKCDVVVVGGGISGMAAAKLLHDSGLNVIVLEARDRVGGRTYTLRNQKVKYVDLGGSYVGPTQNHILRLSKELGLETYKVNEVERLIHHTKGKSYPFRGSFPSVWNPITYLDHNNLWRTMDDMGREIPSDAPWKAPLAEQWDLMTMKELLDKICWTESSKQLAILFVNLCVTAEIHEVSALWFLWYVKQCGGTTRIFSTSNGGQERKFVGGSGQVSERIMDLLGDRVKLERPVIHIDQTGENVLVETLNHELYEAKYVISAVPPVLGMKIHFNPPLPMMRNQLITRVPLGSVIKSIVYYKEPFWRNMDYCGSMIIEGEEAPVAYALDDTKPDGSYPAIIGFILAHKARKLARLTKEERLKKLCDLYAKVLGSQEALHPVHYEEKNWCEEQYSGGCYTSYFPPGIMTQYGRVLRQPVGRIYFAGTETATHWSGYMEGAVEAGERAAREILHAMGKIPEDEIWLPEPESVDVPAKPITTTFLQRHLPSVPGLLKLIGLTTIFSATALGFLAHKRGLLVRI
Kind of data set: Ratio of catalytic constant and Michaelis-Menten constant for MAO-B. Conditions: cattle. An outline of the steps:
(§1)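 MAO-B at 0.08 μM final; activity was calibrated with MPTP at 30 °C and the preparation was stored at –15 °C. Substrate range 100–2000 μM in 100 mM sodium phosphate pH 7.4, with spectrophotometric initial oxidation rates. KM and kcat derived from double-reciprocal plots, and kcat/KM calculated from them.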

For data set [2], the target named is T2, Amine oxidase [flavin-containing] A (Homo sapiens, UniProt P21397).
T2 sequence (P21397 whole entry): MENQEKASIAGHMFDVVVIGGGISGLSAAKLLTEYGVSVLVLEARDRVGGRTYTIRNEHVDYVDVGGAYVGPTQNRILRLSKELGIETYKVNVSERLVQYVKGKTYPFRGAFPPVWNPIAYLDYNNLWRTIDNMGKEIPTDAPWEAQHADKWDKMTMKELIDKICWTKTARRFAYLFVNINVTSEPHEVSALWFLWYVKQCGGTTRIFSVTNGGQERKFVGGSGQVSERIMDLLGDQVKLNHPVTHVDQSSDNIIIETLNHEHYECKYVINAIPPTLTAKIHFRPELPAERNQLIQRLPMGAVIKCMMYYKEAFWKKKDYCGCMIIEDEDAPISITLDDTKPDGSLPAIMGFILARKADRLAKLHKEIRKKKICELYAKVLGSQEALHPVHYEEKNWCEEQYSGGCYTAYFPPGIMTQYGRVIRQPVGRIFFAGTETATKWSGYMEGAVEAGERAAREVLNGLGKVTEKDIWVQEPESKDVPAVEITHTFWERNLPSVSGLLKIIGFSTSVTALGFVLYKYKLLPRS
Kind of data set: Kinetic value evaluated as catalyzed oxidation (kcat). The method, boiled down:
(§2)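 kcat from initial oxidation rates, read by spectrophotometer, with test compounds at 100–2000 μM final in 100 mM sodium phosphate pH 7.4, using 0.16 μM MAO-A or 0.08 μM MAO-B. kcat and KM came from double-reciprocal plots. Repeat determinations were made on selected substrates at different times.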

For data set [3], the target named is T2, Amine oxidase [flavin-containing] A. Kind of data set: Ratio of catalytic constant and Michaelis-Menten constant for MAO-A. An outline of the steps: (§3)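 MAO-A at 0.16 μM final, raised to 0.32 μM for one slowly oxidized substrate. The MAO-A preparation was diluted with 3 volumes of phosphate buffer just before use, and its activity was re-checked bimonthly with kynuramine at 30 °C. Substrates at 100–2000 μM in 100 mM sodium phosphate pH 7.4; initial rates by spectrophotometry. kcat and KM from double-reciprocal plots; kcat/KM as their ratio.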

Data set [4] deals with T3, Monoamine oxidase B (amine oxidase [flavin-containing] B) (Bos taurus, UniProt P56560).
T3 sequence (P56560 whole entry): T1 sequence (P56560 whole entry)
As to the kind of experiment: (§4) Michaelis-Menten constant for Monoamine oxidase B catalyzed oxidation (KM). The following applies: cattle. An outline of the steps: as §1

For data set [5], the target named is T4, Monoamine oxidase A (amine oxidase [flavin-containing] A) (Homo sapiens, UniProt P21397).
T4 sequence (P21397 whole entry): T2 sequence (P21397 whole entry)
As to the kind of experiment: Michaelis-Menten constant for Monoamine oxidase A catalyzed oxidation (Km). An outline of the steps: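 MAO-A preparation, viscous, diluted with 3 volumes of phosphate buffer just before use; activity standardised with kynuramine at 30 °C. Substrates as oxalate salts at 100–2000 μM final in 100 mM sodium phosphate, pH 7.4, with 0.16 μM MAO-A. Initial oxidation rates were followed spectrophotometrically, and Km came from double-reciprocal plots.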

Data set [6] addresses T1, Amine oxidase [flavin-containing] B. Kind of data set: Kinetic value evaluated as catalyzed oxidation rate (kcat). Conditions: cattle. An outline of the steps:
as §2

The target is the same in data set [7]. Described as §4. Conditions: cattle. An outline of the steps:
as §1

In data set [8] the target is T2, Amine oxidase [flavin-containing] A. Kind of data set: Michaelis-Menten constant for Monoamine oxidase A-catalyzed oxidation (KM). The method, boiled down:
as §3

With `CN1CC=C(c2ccccc2)CC1`, the “k cat/Km” value amounted to 23850 M⁻¹ s⁻¹ in data set [1] and 783 M⁻¹ s⁻¹ in data set [3]. The k cat in data set [2] came out at 0.517 s⁻¹; in data set [6] it was 4.55 s⁻¹. The Km (usually the concentration of substrate that gives half-maximal velocity) in data set [4] was determined as 191 µM; in data set [5], 654 µM.

Regarding `CN1CC=C(Oc2ccc(-c3ccccc3)cc2)CC1`, the “k cat/Km” value in data set [1] stood at 6050 M⁻¹ s⁻¹; in data set [3], 28500 M⁻¹ s⁻¹. Further, the k cat in data set [2] is 2.88 s⁻¹; in data set [6], 1.72 s⁻¹. Moreover, the figures for the Michaelis constant (Km) in data set [7] and in data set [8] were 284 µM and 101 µM, respectively.

For `CN1CC=C(Oc2ccccc2)CC1`, the “k cat/Km” value was found to be 69180 M⁻¹ s⁻¹ in data set [1] and 39320 M⁻¹ s⁻¹ in data set [3]. For the same molecule, the k cat came out at 2.17 s⁻¹ in data set [2] and 4.02 s⁻¹ in data set [6]. Also, the Km was 58 µM in data set [7] and 55 µM in data set [8].
